The list is not random: actives were taken first. Their share in the collection is about 1.6%.
PPC-1+TRAIL kill – compounds killing PPC-1 cancer cells with TRAIL present, primary screen, TRAIL potentiator project, ATPLite luminescence, uHTS | AID 1443, 2008 | PPC-1 cells + TRAIL, ATPLite viability luminescence | 220,000 tested, 0.41% active | cell killing (% activity), % at 4 µM or 5 µM;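 active = cell killing above 50% in the first pass at 4 µM, then a duplicate retest at 5 µM averaging 50% or more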;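 also: plate controls were cells with TRAIL plus DMSO for no effect and medium-only wells lacking cells for full effect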
C8 TRAIL sens – viability loss with TRAIL in NB7+C8 cells, primary screen, TRAIL sensitizer project, cell-based, ATPlite luminescence; AID 624354, 2012; inhibition (viability loss, TRAIL sensitization), % at 10 µM; 360,000 tested, 1% active;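 active = compounds causing at least 50% loss of cell viability in the single-dose screen, relative to plate controls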
FLuc stim CS – FLuc activators, initial screening, artefact control for FLuc-dependent activation tests, biochemical, ATPlite luminescence. Luciferin 4-monooxygenase (Photinus pyralis), P08659. ATPlite luciferase biochemical, 10 min; 0 = ATP-free wells, 1 = DMSO control. activation factor at 10 µM. 200,000 tested, under 10 active. AID 1027, 2008;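 active = luciferase activation factor, scaled between plate controls, of at least 2 with compound at 10 µM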
Target sequence (P08659 whole entry, looked up): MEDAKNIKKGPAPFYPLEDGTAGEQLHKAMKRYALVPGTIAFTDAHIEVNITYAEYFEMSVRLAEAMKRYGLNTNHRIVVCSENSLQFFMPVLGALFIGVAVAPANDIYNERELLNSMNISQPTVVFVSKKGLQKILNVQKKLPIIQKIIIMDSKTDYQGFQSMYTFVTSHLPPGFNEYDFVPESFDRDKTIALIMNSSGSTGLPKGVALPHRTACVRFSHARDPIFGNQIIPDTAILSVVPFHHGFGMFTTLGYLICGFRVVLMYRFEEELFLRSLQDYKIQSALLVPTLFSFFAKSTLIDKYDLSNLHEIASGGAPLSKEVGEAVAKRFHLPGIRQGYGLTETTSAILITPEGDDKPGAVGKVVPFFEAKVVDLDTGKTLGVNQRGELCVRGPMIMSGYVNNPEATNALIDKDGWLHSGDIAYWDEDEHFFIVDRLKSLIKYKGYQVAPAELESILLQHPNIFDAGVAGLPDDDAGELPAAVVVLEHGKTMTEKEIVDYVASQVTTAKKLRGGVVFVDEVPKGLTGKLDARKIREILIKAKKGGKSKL
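Material: Luciferase/luciferin reagent mix; Doses: test compounds dosed from 2 mM stocks in 100% DMSO; Schedule: 10 min incubation after luciferase reagent addition, room temperature; Measured by: luminescence from luciferase reaction; Read-out: luminescence gain marking luciferase activators.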
FLuc inh counter – firefly luciferase enzyme inhibitors, primary screen, artefact control for luciferase-based inhibitor screens, biochemical, luminescence, ATPLite; Luciferin 4-monooxygenase (Photinus pyralis), P08659; 10 min; inhibition, % at 10 µM; 200,000 tested, 1.5% active;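 active = inhibition above about 50% when tested at 10 µM, limit read from the data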
Platelet DG rel – inhibitors of platelet dense granule secretion, primary screen, cell-based, MLPCN, human platelets | human platelet-rich plasma, SFLLRN dense granule ATP release, luminescence | inhibition, %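 (compounds screened at 7.5 µM in platelet-rich plasma)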 | 300,000 tested, 0.22% active | AID 1663, 2009;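 active = mean replicate score, as percent of positive control, at or above 50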
Numbers without * were called inactive; · = not tested or not shown.

SMILES	PPC-1+TRAIL kill	C8 TRAIL sens	FLuc stim CS	FLuc inh counter	Platelet DG rel
O=C1NC[C@H](CCCCN2C[C@H](Cc3ccccc3)N(CCc3ccc(O)cc3)C(=O)C2=O)N(CCC2CCCCC2)C1=O	·	-17	·	·	·
CCn1nnc(NC(=O)c2sc3ccccc3c2Cl)n1	50	34	0.3	67*	-5
COC(=O)C1(C(=O)OC)C/C=C\CCN(S(=O)(=O)c2ccccc2[N+](=O)[O-])CC1	·	-11	·	·	·
Cc1ccc(F)c(C(=O)N2CCCC(C)(C(=O)NS(=O)(=O)C3CC3)C2)c1F (stereo not drawn)	·	-8	·	·	·
COCCNc1nc2cc(-c3ccc(F)cc3)sc2c(=O)n1C	·	-9	·	·	·
CCOc1ccc(/C=C/C(=O)C(C(N)=O)=C2SCCS2)cc1	43	40	0.4	58*	-1
CN(C)c1ncnc2c1ncn2[C@H]1CN(Cc2ccc(Cl)cc2)C[C@@H](CO)O1	·	-8	·	·	·
CCOC(=O)c1cc(OC)c2cccc(CN3CCC(C)(C(=O)NCCOC)C3)c2c1 (stereo not drawn)	·	-4	·	·	·
COc1ccc(C(=O)NOCc2ccccc2)cc1	·	56*	·	·	3
CCN(CC)C(=O)CSc1nc2ccc(NC(=O)CSc3nnc(COc4ccccc4C)n3C)cc2s1	4	7	1	-4	8
CN(C)C(=O)c1cc2c(c(-c3cccc(-c4ccccc4F)c3)n1)[C@@H](CCO)N(S(C)(=O)=O)C2	·	17	·	·	·
COC(=O)c1cccc(NC(=O)/C=C/c2ccc3c(c2)OCO3)c1	48	85*	0.3	69*	9
COc1ccc(N=Cc2c(O)[nH]c3ccccc23)cc1	4	24	0.5	52*	18
Cc1ccc(C(=O)O/N=C(\N)c2ccccn2)c(C)c1	·	94*	·	·	46
O/C(=C\c1ccc2ccccc2n1)c1ccc(O)cc1O	48	66*	0.2	83*	26
COC(=O)c1ccc2c(c1)C(C)(C)C(/C=C/c1ccc(OC)c(OC)c1OC)=[N+]2C	-3	67*	1.1	-8	4
c1ccc(-c2cn3c(n2)-c2ccccc2C3)cc1	44	69*	0.1	87*	28
COc1ccc(-c2cn3cc(C(=O)NN)ccc3n2)cc1	39	48	0.5	50	-17
c1ccc(Cn2c(Cn3c(-c4cnccn4)nc4ccccc43)nc3ccccc32)cc1	·	17	·	·	·
O=C(NC1=NCCS1)c1csc2ccccc12	20	30	0.4	55*	0
O=C(Nc1ccc2nc(-c3cccnc3)[nH]c2c1)C12CC3CC(CC(C3)C1)C2	19	36	0.7	29	0
O=C(CCSc1ccc(Cl)cc1)N1CCOCC1	7	-6	1	0	-2
CCCCCCCCCC(=O)OCC(O)CO (stereo not drawn)	12	7	1	-2	-4
COc1ccc(NC(=O)CSc2nc(C)c3c(c2C#N)CCCC3)cc1	0	-16	1.1	-7	2
Cc1ccc(NC(=O)c2sccc2C)nc1	·	-9	·	·	52*
SMILES	PPC-1+TRAIL kill	C8 TRAIL sens	FLuc stim CS	FLuc inh counter	Platelet DG rel
CNc1nc(Cl)nc2c1ncn2-c1ccccc1	·	3	·	·	·
CCCCN(CCCC)Cc1cc(=O)oc2ccc3ccccc3c12	·	-12	·	·	·
CCCc1nc2ccccc2n1C(CCSC)C(=O)NC(C)(C)C (stereo not drawn)	·	3	·	·	·
Cc1cc(/C=N/NC(=O)c2ccccc2F)c(C)n1-c1ccccc1	22	31	0.2	75*	13
CCOC(=O)[C@]12CCCC=C1N(CCC1=CCCCC1)C(=O)[C@H](CC(=O)NCc1ccc(OC)c(OC)c1)C2	·	6	·	·	·
Cc1nc2c(-c3ccc(F)cc3)cnn2c(N)c1-c1ccc(F)cc1	·	53*	·	·	4
CCc1nc2c(OCC(=O)c3ccc(Cl)cc3Cl)cccn2c1N(C=O)Cc1ccccc1	·	-20	·	·	·
COc1ccc(CC(=O)N2CCN(c3ccc(C4=NNC(=O)CC4C)cc3)CC2)cc1 (stereo not drawn)	14	-30	1	-4	67*
COc1ccc(C(=O)Nn2c(SCC(=O)NCC3CCCO3)nc3ccccc3c2=O)cc1 (stereo not drawn)	47	46	0.2	82*	33
COc1ccc(C(=O)Nc2ccccc2C(=O)N/N=C/c2cccc3ccccc23)cc1	90*	95*	0	97*	92*
O=c1[nH]n(-c2ccc(F)cc2)c2ncccc12	20	4	1	-4	13
COc1ccc(C(=O)c2c(C(F)(F)F)oc3c2C(=O)c2ccccc2C3=O)cc1OC	40	95*	1	4	-2
OCc1ccccc1-c1nc(NCc2ccccc2)nc2ccsc12	·	-9	·	·	·
CCN(CC)c1ccc(NC(=S)NC(=O)c2ccco2)cc1	·	13	0.9	8	12
Cc1nccc(-c2ccc3c(c2)OCO3)n1	18	-7	1	1	-1
CCc1nc2ccc(C(=O)N3CCN(S(=O)(=O)CC)CC3)cn2c1N(C)Cc1cccs1	·	-16	·	·	·
Cc1nc(NCC2CCCO2)nc2c1C(=O)CC(C)(C)C2 (stereo not drawn)	36	7	1	-1	-2
Nc1ccc2nc(-c3cccnc3)[nH]c2c1	16	-2	0.9	12	2
CN(C)c1ccc(N=Nc2ccccc2C(=O)OCC(=O)N2CCCC2)cc1	42	48	0.3	70*	-4
Cc1cccc(N(Cc2ccccc2)C(=O)CCl)c1	7	96*	1.1	-12	-5
Fc1ccc(/C=N/Nc2nccnc2Cl)cc1	·	0	·	·	7
Cc1ccc(/C=N\NC(=O)c2csnn2)cc1	19	12	0.3	66*	23
O=C(/C=C/c1cccs1)c1ccc(NC(=O)c2cccc(Br)c2)cc1	-4	10	1	-2	-5
O=C(N/N=C\c1ccc2c(c1)OCO2)c1ccco1	16	48	0.2	75*	21
O=C(/C=C/c1ccc(OC(F)F)cc1)Nc1cccc(S(=O)(=O)NC2=NCCCCC2)c1	·	57*	·	·	20
SMILES	PPC-1+TRAIL kill	C8 TRAIL sens	FLuc stim CS	FLuc inh counter	Platelet DG rel
O=C(Nc1nc2ccccc2[nH]1)c1cccs1	47	44	0.3	69*	8
COC(=O)c1ccc2nc(-c3ccc(OC)c(OC)c3)c(Cc3cccc(F)c3)n2c1	·	-2	·	·	·
CCn1nnnc1SCC(=O)Nc1nc2ccc(OC)cc2s1	47	-6	0.9	7	0
O=C(Oc1ccc(-c2cnc3ccccc3n2)cc1)c1ccco1	5	9	0.6	38	45
COC(=O)C[C@@H]1CC[C@@H](NS(=O)(=O)c2ccccc2OC)[C@@H](CO)O1	·	0	·	·	·
COc1ccc(CCN2CC(C(=O)NCCc3ncccc3C)CCC2=O)cc1 (stereo not drawn)	·	2	·	·	·
